# Published values collected from several papers.
# Target: Serine/threonine-protein kinase PLK1 (PLK1, Homo sapiens, UniProt P53350)
SMILES,test,conditions,remaining binding
COc1ncc2cc3ccccc3nc2c1C#N,"cell-free assay, competition with immobilised ligand",5 µM,73%
C[C@@H]1CCN(c2nccc(-c3cnn4ncccc34)n2)C1,binding,1 µM,76%
CC1=C(C#N)C(c2ccc3c(c2)c(NC(=O)c2ccccc2C)nn3C)C(C#N)=C(C)N1,"cell-free assay, competition with immobilised ligand",1 µM,85%
CN(c1nccc(-c2cnn3ncccc23)n1)C1CC1,binding,1 µM,100%
Cc1c(C(=O)O)cc(-c2ccc(C3CCNCC3)cc2)c2ccc(-c3ccc(C(F)(F)F)cc3)cc12,"binding, competition with immobilised ligand",1 µM,94%
FC(F)(F)Oc1cccc(-c2cnc3ccc(-c4ccncc4)nn23)c1,"cell-free assay, competition with immobilised ligand",5 µM,93%
O=C(c1ccc(Nc2ncc(Cl)c(-c3ccc(Cl)s3)n2)cc1)N1CCC(N2CCCC2)CC1,"binding, competition with immobilised ligand",1 µM,61%
CN(C)c1nccc(-c2cnn3ncccc23)n1,binding,1 µM,56%
COc1cnc(Nc2cccc(S(N)(=O)=O)c2)nc1N1CCN(c2ccccc2)CC1,"binding, competition with immobilised ligand",1 µM,79%
C[C@@H]1CN(c2ccc3ncc(-c4ccc5[nH]nc(C6CC6)c5c4)n3n2)C[C@H](C)O1,"binding, competition with immobilised ligand",50 nM,97%
COc1ccnn2ncc(-c3ccnc(N(C)C)n3)c12,binding,1 µM,94%
CCN1CCN(Cc2ccc(C(=O)Nc3ccc(C)c(Oc4ccc5c(c4)CC(=O)N5)c3)cc2C(F)(F)F)CC1,"binding, competition with immobilised ligand",1 µM,100%
O=C(c1ccc(Nc2ncc(Cl)c(-c3cc4ccccc4s3)n2)cc1)N1CCC(N2CCCC2)CC1,"binding, competition with immobilised ligand",1 µM,57%
N#Cc1ccccc1CSc1nnc2c(n1)[nH]c1ccccc12,"binding, competition with immobilised ligand",10 µM,94%
COc1cc(C(=O)N2CCC(N3CCN(C)CC3)CC2)ccc1Nc1ncc2c(n1)N(C)c1ccccc1C(=O)N2C,"binding, competition with immobilised ligand",10 µM,0.7%
C[C@H](c1cccc(C#N)c1)n1cc(Cl)cc(C(N)=O)c1=N,"cell-free assay, competition with immobilised ligand",1 µM,89%
O=C(Nc1c[nH]nc1C(=O)NC1CCNCC1)c1cc(F)cc(F)c1,"binding, competition with immobilised ligand",1 µM,100%
CCCOc1ccc([C@H]2[C@H](C(=O)O)[C@@H](c3ccc4c(c3)OCO4)CN2CC(=O)Nc2c(CC)cccc2CC)cc1,"cell-free assay, competition with immobilised ligand",1 µM,80%
O=C(NCCCN1CCOCC1)c1ccc(Nc2ncc(Cl)c(-c3ccc(Cl)s3)n2)cc1,"binding, competition with immobilised ligand",1 µM,22%
CO[C@@H](C)c1c(Nc2ccc([C@@H](N(C)C(=O)C3CCS(=O)(=O)CC3)C(F)(F)F)cc2)cnc2cc(Cl)nn12,"cell-free assay, competition with immobilised ligand",1 µM,87%
CN(CCCC(F)(F)F)c1nccc(-c2cnn3ncccc23)n1,binding,1 µM,84%
c1ccc(N2CCN(Cc3nc4ccccc4[nH]3)CC2)nc1,"binding, competition with immobilised ligand",1 µM,100%
c1cnn2ncc(-c3ccnc(N4CCC45COC5)n3)c2c1,binding,1 µM,72%
NS(=O)(=O)c1cc(NC(=O)Cc2ccccc2)ccc1Oc1cccc(Cl)c1,"cell-free assay, competition with immobilised ligand",1 µM,73%
Nc1ncc2c(n1)-c1c([nH]c3ccc(C#CC4CC4)cc13)CCCC2,"binding, competition with immobilised ligand",1 µM,68%
